Reference: ChEMBL document CHEMBL3864121, “Development of ebsulfur analogues as potent antibacterials against methicillin-resistant Staphylococcus aureus” (Bioorg Med Chem, 2016)
Values after ≈ are worked out from the molar mass of the structure shown. Active and inactive are the calls of the source. No cut-off for these calls is given here.

Key:
Staphylococcus aureus [1] = assay: Antibacterial activity against methicillin-sensitive Staphylococcus aureus ATCC 25923 measured after overnight incubation by broth double-dilution method; format: functional
How it was run: (§1)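 MIC by broth double-dilution in liquid Mueller-Hinton medium. Values are reported in µg/mL.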

Staphylococcus aureus [2] = assay: Antibacterial activity against methicillin-sensitive Staphylococcus aureus ATCC 29213 measured after overnight incubation by broth double-dilution method; format: functional; how it was run: as §1
Staphylococcus aureus [3] = assay: Antibacterial activity against methicillin-resistant Staphylococcus aureus ATCC 33591 measured after overnight incubation by broth double-dilution method; format: functional; how it was run: as §1
Staphylococcus aureus [4] = assay: Antibacterial activity against methicillin-resistant Staphylococcus aureus 1 measured after overnight incubation by broth double-dilution method; format: functional; how it was run: as §1
Staphylococcus aureus [5] = assay: Antibacterial activity against methicillin-resistant Staphylococcus aureus 2 measured after overnight incubation by broth double-dilution method; format: functional; how it was run: as §1
Staphylococcus aureus [6] = assay: Antibacterial activity against methicillin-resistant Staphylococcus aureus BRS3 measured after overnight incubation by broth double-dilution method; format: functional; how it was run: as §1
Staphylococcus aureus [7] = assay: Antibacterial activity against methicillin-resistant Staphylococcus aureus C1 measured after overnight incubation by broth double-dilution method; format: functional; how it was run: as §1
Staphylococcus aureus [8] = assay: Antibacterial activity against methicillin-resistant Staphylococcus aureus C2 measured after overnight incubation by broth double-dilution method; format: functional; how it was run: as §1
Staphylococcus aureus [9] = assay: Antibacterial activity against methicillin-resistant Staphylococcus aureus C7 measured after overnight incubation by broth double-dilution method; format: functional; how it was run: as §1
Staphylococcus aureus [10] = assay: Antibacterial activity against methicillin-resistant Staphylococcus aureus C14 measured after overnight incubation by broth double-dilution method; format: functional; how it was run: as §1
Staphylococcus aureus [11] = assay: Antibacterial activity against methicillin-resistant Staphylococcus aureus C16 measured after overnight incubation by broth double-dilution method; format: functional; how it was run: as §1
Staphylococcus aureus [12] = assay: Antibacterial activity against methicillin-resistant Staphylococcus aureus C19 measured after overnight incubation by broth double-dilution method; format: functional; how it was run: as §1
Staphylococcus aureus [13] = assay: Antibacterial activity against methicillin-resistant Staphylococcus aureus G1 measured after overnight incubation by broth double-dilution method; format: functional; how it was run: as §1
Staphylococcus aureus [14] = assay: Antibacterial activity against methicillin-resistant Staphylococcus aureus G6 measured after overnight incubation by broth double-dilution method; format: functional; how it was run: as §1
Staphylococcus aureus [15] = assay: Antibacterial activity against methicillin-resistant Staphylococcus aureus G12 measured after overnight incubation by broth double-dilution method; format: functional; how it was run: as §1
Staphylococcus aureus [16] = assay: Antibacterial activity against methicillin-resistant Staphylococcus aureus G14 measured after overnight incubation by broth double-dilution method; format: functional; how it was run: as §1
Staphylococcus aureus [17] = assay: Antibacterial activity against methicillin-resistant Staphylococcus aureus NRS4 measured after overnight incubation by broth double-dilution method; format: functional; how it was run: as §1
Staphylococcus aureus [18] = assay: Antibacterial activity against methicillin-resistant Staphylococcus aureus NRS51 measured after overnight incubation by broth double-dilution method; format: functional; how it was run: as §1
Staphylococcus aureus [19] = assay: Antibacterial activity against methicillin-resistant Staphylococcus aureus NRS77 measured after overnight incubation by broth double-dilution method; format: functional; how it was run: as §1
Staphylococcus aureus [20] = assay: Antibacterial activity against methicillin-resistant Staphylococcus aureus S14 measured after overnight incubation by broth double-dilution method; format: functional; how it was run: as §1
Staphylococcus aureus [21] = assay: Antibacterial activity against methicillin-resistant Staphylococcus aureus S17 measured after overnight incubation by broth double-dilution method; format: functional; how it was run: as §1
Staphylococcus aureus [22] = assay: Antibacterial activity against methicillin-resistant Staphylococcus aureus S22 measured after overnight incubation by broth double-dilution method; format: functional; how it was run: as §1
Staphylococcus aureus [23] = assay: Antibacterial activity against methicillin-resistant Staphylococcus aureus S24 measured after overnight incubation by broth double-dilution method; format: functional; how it was run: as §1
Staphylococcus aureus [24] = assay: Antibacterial activity against methicillin-resistant Staphylococcus aureus USA100 measured after overnight incubation by broth double-dilution method; format: functional; how it was run: as §1
Staphylococcus aureus [25] = assay: Antibacterial activity against methicillin-resistant Staphylococcus aureus USA200 measured after overnight incubation by broth double-dilution method; format: functional; how it was run: as §1
Staphylococcus aureus [26] = assay: Antibacterial activity against methicillin-resistant Staphylococcus aureus USA300 measured after overnight incubation by broth double-dilution method; format: functional; how it was run: as §1
Staphylococcus aureus [27] = assay: Antibacterial activity against methicillin-resistant Staphylococcus aureus USA600 measured after overnight incubation by broth double-dilution method; format: functional; how it was run: as §1
[28] = test system: Staphylococcus epidermidis; assay: Antibacterial activity against Staphylococcus epidermidis ATCC 35984 measured after overnight incubation by broth double-dilution method; format: functional; conditions: RP62A
How it was run: (§2)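 MIC by broth double-dilution in Mueller-Hinton medium. Re-testing at the time-kill inoculum used 1×10^6 CFU/mL.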

Enterococcus faecalis [29] = assay: Antibacterial activity against Enterococcus faecalis ATCC 29212 measured after overnight incubation by broth double-dilution method; format: functional; how it was run: as §2
Enterococcus faecalis [30] = assay: Antibacterial activity against Enterococcus faecalis ATCC 49533 measured after overnight incubation by broth double-dilution method; format: functional; how it was run: as §2
Enterococcus faecium = assay: Antibacterial activity against Enterococcus faecium BM4105-RF measured after overnight incubation by broth double-dilution method; format: functional; how it was run: as §1
Enterococcus = assay: Antibacterial activity against Vancomycin-resistant Enterococcus measured after overnight incubation by broth double-dilution method; format: functional; how it was run: as §1
Listeria monocytogenes = assay: Antibacterial activity against Listeria monocytogenes ATCC 19115 measured after overnight incubation by broth double-dilution method; format: functional; how it was run: as §2
[31] = test system: Mycolicibacterium smegmatis; assay: Antibacterial activity against Mycobacterium smegmatis MC2-155 measured after overnight incubation by broth double-dilution method; format: functional; conditions: str. MC2 155; how it was run: as §1
Acinetobacter baumannii = assay: Antibacterial activity against Acinetobacter baumannii ATCC 19606 measured after overnight incubation by broth double-dilution method; format: functional; how it was run: as §2
Enterobacter cloacae = assay: Antibacterial activity against Enterobacter cloacae ATCC 13047 measured after overnight incubation by broth double-dilution method; format: functional; conditions: subsp. cloacae ATCC 13047; how it was run: as §1
Escherichia coli = assay: Antibacterial activity against Escherichia coli MC1061 measured after overnight incubation by broth double-dilution method; format: functional; how it was run: as §1
Klebsiella pneumoniae = assay: Antibacterial activity against Klebsiella pneumoniae ATCC 27736 measured after overnight incubation by broth double-dilution method; format: functional; how it was run: as §1
Pseudomonas aeruginosa = assay: Antibacterial activity against Pseudomonas aeruginosa ATCC 27853 measured after overnight incubation by broth double-dilution method; format: functional; how it was run: as §2
Salmonella enterica = assay: Antibacterial activity against Salmonella enterica ATCC 14028 measured after overnight incubation by broth double-dilution method; format: functional; how it was run: as §2
[32] = test system: Staphylococcus epidermidis; assay: Antibacterial activity against Staphylococcus epidermidis ATCC 12228 measured after overnight incubation by broth double-dilution method; format: functional; how it was run: as §2
[33] = test system: Staphylococcus epidermidis; assay: Antibiofilm activity against Staphylococcus epidermidis ATCC 35984 assessed as reduction of biofilm at […] ug/ml measured after 24 hrs by crystal violet staining based method relative to control; format: functional, RP62A; design: scale not given: the % may be the effect or the level left
[34] = Cytotoxicity against mouse RBCs assessed as hemolysis up to […] measured after 1 hr; format: toxicity, Erythrocyte; conditions: mouse red blood cells, read-out: Activity
Mus musculus = species: Mus musculus; assay: Cytotoxicity against mouse RBCs assessed as hemolysis at 0.24 to 31.2 ug/ml measured after 1 hr; format: toxicity; conditions: erythrocyte
How it was run: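 Murine red blood cells were exposed to compounds at various concentrations, with amikacin as a control. Percent hemolysis was scored against untreated cells (0%) and 1% Triton X (100%).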

[35] = Cytotoxicity against HEK293 cells assessed as cell death up to 10 ug/ml measured after 24 hrs by resazurin dye-based fluorescence analysis relative to untreated control; format: toxicity; conditions: human, hek293, 24 h
Staphylococcus aureus [36] = assay: Antibacterial activity against methicillin-resistant Staphylococcus aureus S22 using 1 10^6CFU/ml measured after overnight incubation by broth double-dilution method; format: functional

With CC(C)c1cccc(-n2sc3ccccc3c2=O)c1 the MIC (Staphylococcus aureus [1]) was 0.5 µg/mL (≈ 1.86 µM), the MIC (Staphylococcus aureus [2]) was at most 0.25 µg/mL and the MIC (Staphylococcus aureus [3]) was at most 0.25 µg/mL. For the same compound, the MIC (Staphylococcus aureus [4]) was at most 0.25 µg/mL, the MIC (Staphylococcus aureus [5]) was at most 0.25 µg/mL and the MIC (Staphylococcus aureus [6]) was 1 µg/mL (≈ 3.71 µM). The MIC (Staphylococcus aureus [7]) was at most 0.25 µg/mL, the MIC (Staphylococcus aureus [8]) was at most 0.25 µg/mL and the MIC (Staphylococcus aureus [9]) was at most 0.25 µg/mL. It also gave an MIC (Staphylococcus aureus [10]) of 0.5 µg/mL (≈ 1.86 µM), an MIC (Staphylococcus aureus [11]) of at most 0.25 µg/mL and an MIC (Staphylococcus aureus [12]) of at most 0.25 µg/mL. The MIC (Staphylococcus aureus [13]) was at most 0.25 µg/mL, the MIC (Staphylococcus aureus [14]) was 0.5 µg/mL (≈ 1.86 µM) and the MIC (Staphylococcus aureus [15]) was 0.5 µg/mL (≈ 1.86 µM). It also gave an MIC (Staphylococcus aureus [16]) of 0.5 µg/mL (≈ 1.86 µM), an MIC (Staphylococcus aureus [17]) of 1 µg/mL (≈ 3.71 µM) and an MIC (Staphylococcus aureus [18]) of at most 0.25 µg/mL. For the same compound, the MIC (Staphylococcus aureus [19]) was 0.5 µg/mL (≈ 1.86 µM), the MIC (Staphylococcus aureus [20]) was at most 0.25 µg/mL and the MIC (Staphylococcus aureus [21]) was at most 0.25 µg/mL. It also gave an MIC (Staphylococcus aureus [22]) of 1 µg/mL (≈ 3.71 µM), an MIC (Staphylococcus aureus [23]) of at most 0.25 µg/mL and an MIC (Staphylococcus aureus [24]) of 0.5 µg/mL (≈ 1.86 µM). It also gave an MIC (Staphylococcus aureus [25]) of 0.5 µg/mL (≈ 1.86 µM), an MIC (Staphylococcus aureus [26]) of at most 0.25 µg/mL and an MIC (Staphylococcus aureus [27]) of at most 0.25 µg/mL. The MIC [28] was 0.25 µg/mL (≈ 0.928 µM), the MIC (Enterococcus faecalis [29]) was over 125 µg/mL and the MIC (Enterococcus faecalis [30]) was over 125 µg/mL. It also gave an MIC (Enterococcus faecium) of 3.9 µg/mL (≈ 14.5 µM), an MIC (Enterococcus) of at most 0.25 µg/mL and an MIC (Listeria monocytogenes) of 1 µg/mL (≈ 3.71 µM). The MIC [31] was 1 µg/mL (≈ 3.71 µM), the MIC (Acinetobacter baumannii) was 31.3 µg/mL (≈ 116 µM) and the MIC (Enterobacter cloacae) was over 125 µg/mL. The MIC (Escherichia coli) was 15.6 µg/mL (≈ 57.9 µM), the MIC (Klebsiella pneumoniae) was over 125 µg/mL and the MIC (Pseudomonas aeruginosa) was over 125 µg/mL. The MIC (Salmonella enterica) was over 125 µg/mL, the MIC [32] was over 125 µg/mL and the Activity [33] was 50 - 60%. For the same compound, the hemolysis at 1 h [34] was at most 20%, the Activity (Mus musculus) was “Non-Toxic” and the Activity [35] was over 20%. The Activity (Staphylococcus aureus [36]) was “Active”.
